Measured values taken from ChEMBL document CHEMBL1128280, “Synthesis, topoisomerase I inhibitory activity, and in vivo evaluation of 11-azacamptothecin analogs” (J Med Chem, 1995).
Values after ≈ are worked out from the molar mass of the structure shown.

What was measured:
[1] = Aqueous solubility in pH 5 acetate buffer.; format: physicochemical
Summary of the method: (§1)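 Excess solid equilibrated in 0.25 mL 0.1 M sodium acetate, pH 5.0, 25 °C, 24 h; filtered (0.22 μm); lactone and carboxylate forms separated by reverse-phase C-18 HPLC, mobile phase 40% organic/60% aqueous with 0.005 M tetrabutylammonium phosphate; quantified against calibration curves of standard peak areas.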

[2] = (§2) Concentration required to inhibit 50% growth of human colon carcinoma cell line (HT-29); format: functional, cell-based
Summary of the method: (§3)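 MTT microculture tetrazolium assay; cells grown in α-MEM with 15% heat-inactivated FBS, glutamine, pyruvate, insulin, nonessential amino acids, gentamycin, 37 °C, 5% CO2; adhered overnight, exposed to compound 48 h then fresh medium 48 h; 0.17 nM to 10 μM, quadruplicate; 4 h MTT, DMSO extraction; four-parameter logistic fit, usually single curve.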

[3] = test system: SK-OV-3; experiment: Concentration required to inhibit 50% growth of human ovarian cancer cell line(SK-OV-3) was measured; format: functional, cell-based; summary of the method: as §3
[4] = test system: Mus musculus; experiment: Delay in tumor growth in mice to 500% volume of day 1 relative to control at dose 90 mg/kg.; format: functional
Summary of the method: (§4)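 Female nu/nu mice bearing subcutaneous flank HT-29 xenografts; single-bolus subcutaneous maximum tolerated dose first set in tumor-free mice by body weight loss, then split into three portions given over one day (N = 6); caliper volume = length × width²/2; T−C = difference in days for mean tumor volume to reach 500% of initial, treated vs controls.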

[5] = Aqueous solubility determined in pH 5 acetate buffer; format: physicochemical; summary of the method: as §1
[6] = test system: Mus musculus; experiment: Delay in tumor growth in mice to 500% volume of day 1 relative to control at dose 100 mg/kg.; format: functional; summary of the method: as §4
[7] = test system: HT-29; experiment: as §2; format: functional, cell-based; summary of the method: as §3
[8] = test system: Mus musculus; experiment: Delay in tumor growth in mice to 500% volume of day 1 relative to control at dose 25 mg/kg.; format: functional; summary of the method: as §4
[9] = test system: SK-VLB; experiment: Concentration required to inhibit 50% growth of vinblastine resistant ovarian cancer cell line(SKVLB); format: functional, cell-based; details: Homo sapiens; summary of the method: as §3
[10] = test system: Mus musculus; experiment: Delay in tumor growth in mice to 500% volume of day 1 relative to control at dose 146 mg/kg; format: functional; summary of the method: as §4
[11] = test system: Mus musculus; experiment: Delay in tumor growth in mice to 500% volume of day 1 relative to control at dose 120 mg/kg.; format: functional; summary of the method: as §4
[12] = test system: Mus musculus; experiment: Delay in tumor growth in mice to 500% volume of day 1 relative to control at dose 200 mg/kg.; format: functional; summary of the method: as §4
[13] = test system: Mus musculus; experiment: Delay in tumor growth in mice to 500% volume of day 1 relative to control at dose 54 mg/kg.; format: functional
Summary of the method: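 Female nu/nu mice (18-24 g) with subcutaneous HT-29 flank xenografts, N = 6. Maximum tolerated single subcutaneous bolus first set by body weight loss in tumor-free nude mice. That dose was split into three portions given over one day. Tumor volume by calipers as length × width²/2. T−C is the delay, in days, for mean tumor volume to reach 500% of initial versus untreated controls.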

Structure (SMILES)	IC50 [3]	solubility [5]	IC50 [7]	further results
CCc1c2c(nc3cnccc13)-c1cc3c(c(=O)n1C2)COC(=O)[C@]3(O)CC	–	–	–	solubility [1]: 10 µg/mL (≈ 0.0265 mM)
CCc1c2c(nc3cnc(C(=N)N)cc13)-c1cc3c(c(=O)n1C2)COC(=O)[C@]3(O)CC	71 nM	> 3000 µg/mL	–	IC50 [2]: 311 nM; T-C [4]: 6 days
CCc1c2c(nc3c[n+](C)ccc13)-c1cc3c(c(=O)n1C2)COC(=O)[C@]3(O)CC.[I-]	–	–	–	T-C [6]: 3.5 days; solubility [1]: > 2500 µg/mL
CC[C@@]1(O)C(=O)OCc2c1cc1n(c2=O)Cc2c-1nc1cnc(C#CCN)cc1c2C	245 nM	–	–	IC50 [2]: 355 nM
CC[C@@]1(O)C(=O)OCc2c1cc1n(c2=O)Cc2cc3cc[n+]([O-])cc3nc2-1	–	–	–	solubility [1]: 300 µg/mL (≈ 0.821 mM)
CCOC(=O)c1cc2c(CC)c3c(nc2cn1)-c1cc2c(c(=O)n1C3)COC(=O)[C@]2(O)CC	–	–	26 nM	–
CCc1c2c(nc3cnc(C(=N)NO)cc13)-c1cc3c(c(=O)n1C2)COC(=O)[C@]3(O)CC	0.8 nM	> 3000 µg/mL	–	IC50 [2]: 7 nM; T-C [8]: 15 days
CCc1c2c(nc3cnc(C#N)cc13)-c1cc3c(c(=O)n1C2)COC(=O)[C@]3(O)CC	–	–	17 nM	–
CCc1c2c(nc3cnc(CN)cc13)-c1cc3c(c(=O)n1C2)COC(=O)[C@]3(O)CC	32 nM	–	–	IC50 [9]: 444 nM
CC[C@@]1(O)C(=O)OCc2c1cc1n(c2=O)Cc2c-1nc1cnc(Br)cc1c2C	1 nM	–	1 nM	IC50 [9]: 0.5 nM
CCc1c2c(nc3cnc(C#CCN)cc13)-c1cc3c(c(=O)n1C2)COC(=O)[C@]3(O)CC	243 nM	5700 µg/mL (≈ 13.2 mM)	351 nM	T-C [10]: 1.5 days; IC50 [9]: 384 nM
CCc1c2c(nc3cnc(Br)cc13)-c1cc3c(c(=O)n1C2)COC(=O)[C@]3(O)CC	–	–	7 nM	–
CC[C@@]1(O)C(=O)OCc2c1cc1n(c2=O)Cc2c-1nc1c[n+]([O-])c(CN)cc1c2C	66 nM	> 3000 µg/mL	–	IC50 [2]: 731 nM; T-C [11]: 5.3 days
CC[C@@]1(O)C(=O)OCc2c1cc1n(c2=O)Cc2c-1nc1cnc(CN)cc1c2C	17 nM	7200 µg/mL (≈ 18.3 mM)	123 nM	T-C [12]: 3.4 days; IC50 [9]: 42 nM
CC[C@@]1(O)C(=O)OCc2c1cc1n(c2=O)Cc2cc3ccccc3nc2-1 [CAMPTOTHECIN]	–	–	–	solubility [1]: < 5 µg/mL
CC[C@@]1(O)C(=O)OCc2c1cc1n(c2=O)Cc2cc3c(CN(C)C)c(O)ccc3nc2-1.Cl [TOPOTECAN HYDROCHLORIDE]	–	3100 µg/mL	–	T-C [13]: 10.3 days
